This is a sample that favours compounds with a hit; in the whole collection about 2.7% have one here.
PAD4 FP inh: inhibitors of human PAD4. recombinant PAD4, RCA probe fluorescence polarization. inhibition, % at 6.36 µM. actives 0.41% (n = 330,000);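 active = percent inhibition above a cutoff equal to the mean of all tested compounds plus 3 SD, cut at about 15% in these data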;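 note: 0% = PAD4 with RCA probe and DMSO and 100% = probe without PAD4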
Target sequence (Q9UM07 whole entry, looked up): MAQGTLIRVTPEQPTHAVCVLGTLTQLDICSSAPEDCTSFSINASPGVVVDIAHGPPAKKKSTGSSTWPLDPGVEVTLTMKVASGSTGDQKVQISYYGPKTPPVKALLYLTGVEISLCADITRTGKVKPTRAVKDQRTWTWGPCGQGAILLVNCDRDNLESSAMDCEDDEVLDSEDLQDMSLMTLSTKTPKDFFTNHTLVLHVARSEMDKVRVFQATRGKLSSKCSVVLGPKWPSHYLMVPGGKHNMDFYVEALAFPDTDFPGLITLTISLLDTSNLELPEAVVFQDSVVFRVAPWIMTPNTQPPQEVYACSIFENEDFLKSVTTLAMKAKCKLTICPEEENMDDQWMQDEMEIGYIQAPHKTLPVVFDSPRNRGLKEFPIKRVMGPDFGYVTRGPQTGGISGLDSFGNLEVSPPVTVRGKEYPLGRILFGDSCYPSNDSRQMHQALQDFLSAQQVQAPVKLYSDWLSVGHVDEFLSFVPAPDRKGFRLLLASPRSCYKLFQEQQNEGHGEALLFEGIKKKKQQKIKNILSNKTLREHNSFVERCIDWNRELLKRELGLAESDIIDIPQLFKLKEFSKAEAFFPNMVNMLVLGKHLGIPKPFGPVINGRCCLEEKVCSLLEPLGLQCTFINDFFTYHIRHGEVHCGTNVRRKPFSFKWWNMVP
GSTO1 inh: blocks human GSTO1 in RBBP9 counter-screen | recombinant GSTO1, activity-based probe fluorescence polarization | actives 1.1% (n = 300,000) | inhibition, % at 5.96 µM | P78417;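 active = inhibition above the campaign mean inhibition plus 3 SD, cut at about 35% in these data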;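 note: 0% = GSTO1-1 with DMSO and 100% = wells lacking GSTO1-1 enzyme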
RBBP9 inh: human RBBP9 hydrolase inhibition; O75884; recombinant RBBP9, FP-Rh probe fluorescence polarization; inhibition, % at 7.94 µM; actives 0.2% (n = 220,000); AID 1515;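 active = inhibition above the campaign mean of all tested compounds plus 3 SD, cut at about 14% in these data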;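 note: plate controls were DMSO wells with RBBP9 for no effect and wells lacking RBBP9 protein for full effect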
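Controls: DMSO-treated enzyme wells and wells lacking RBBP9 | Material: RBBP9 protein | Technique: Fluorescence polarization | Replication: Single well per compound, no replicates | Buffer or medium: Tris-NaCl-Pluronic buffer, pH 8.0 | Timing: 30 min compound preincubation, 45 min probe labeling, 25 °C | Read-out basis: Percent inhibition from mP, scaled between DMSO and no-protein wells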
SIAE inh: blocks human sialic acid acetylesterase; Q9HAT2; SIAE FP-Rh probe binding, fluorescence polarization; actives 0.69% (n = 370,000); AID 1053197; inhibition, % at 9.66 µM;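 active = inhibition above a cutoff: mean of compounds within the control limits plus 3 SD of those, cut at about 17% in these data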;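 note: 0% = plate median of compound wells and 100% = probe without SIAE protein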
PRMT1 FP inh: PRMT1 (human) inhibition, primary screen; Q99873; recombinant PRMT1, activity-based probe fluorescence polarization; inhibition, % at 2.79 µM; actives 1.3% (n = 370,000); AID 652257;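 active = inhibition above about 21% made by adding two undisclosed values, limit read from the data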
PAD4 FP conf: confirmation of human PAD4 inhibitors; shares compounds with PAD4 FP inh; recombinant PAD4, RCA probe fluorescence polarization; inhibition, % at 6.36 µM; actives 28% (n = 1,200);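 active = mean inhibition across replicates above the hit cutoff set by the earlier primary screen, cut at about 15% in these data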;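 note: inhibitors block active-site labeling by the probe so polarization falls; 0% = PAD4 with probe and DMSO and 100% = probe without PAD4 enzyme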
The depositor's hits bear a star.

`Cc1nnc(N/N=C/c2ccc([N+](=O)[O-])cc2)n1N` gave PAD4 FP inh 5.3, GSTO1 inh -0.8, RBBP9 inh -5.0, SIAE inh 1.0 and PRMT1 FP inh 10.3.
Screening Cc1cnc(CN(C)C(=O)c2ccc3oc(Cc4ccccc4)nc3c2)[nH]1 returned PAD4 FP inh -4.8, GSTO1 inh 1.3, SIAE inh 2.1 and PRMT1 FP inh -4.0.
For CN1CC=C2C(C#N)=C(N)C(C#N)(C#N)C(c3ccsc3)C2C1 (centres undefined) the results were PAD4 FP inh 15.1*, GSTO1 inh -0.8, RBBP9 inh 2.0, SIAE inh 9.2, PRMT1 FP inh 17.3 and PAD4 FP conf 5.8.
`COC(=O)c1cccc(-n2sc3ccccc3c2=O)c1` gave PAD4 FP inh 55.3*, SIAE inh 6.4, PRMT1 FP inh 97.6* and PAD4 FP conf 46.5*.
COc1cccc(CN(C)C(=O)c2cc(S(=O)(=O)NC3CCCCC3)ccc2C)c1 was read as PAD4 FP inh 2.5, SIAE inh 3.2 and PRMT1 FP inh -0.1.
`Cc1cc(C(=O)CSc2nc(N)cc(N)n2)c(C)n1C1CC1` gave PAD4 FP inh 15.7*, GSTO1 inh 18.0, RBBP9 inh -2.0, SIAE inh 13.3, PRMT1 FP inh 11.1 and PAD4 FP conf 7.7.
Nc1nc(SCC(=O)N2CCc3ccccc32)[nH]c(=O)c1-c1ccccc1 was read as PAD4 FP inh 1.1, GSTO1 inh 2.9, RBBP9 inh 5.8, SIAE inh 3.4 and PRMT1 FP inh 2.8.
`COCCOC(=O)c1c(C)n(C)c2ccc(OC(=O)c3c(OC)cccc3OC)cc12` gave PAD4 FP inh 29.2*, GSTO1 inh -5.8, SIAE inh -17.5, PRMT1 FP inh 46.0* and PAD4 FP conf 22.6*.
`NC(=O)CN1C(=O)C(=O)N(Cc2ccccc2Cl)C1=O` gave PAD4 FP inh 6.9, GSTO1 inh 0.8, SIAE inh 0.0 and PRMT1 FP inh 1.3.
Screening CCc1nnc(N/N=C/c2ccccc2F)n1N returned PAD4 FP inh 42.6*, GSTO1 inh 11.9, RBBP9 inh -2.3, SIAE inh 0.1, PRMT1 FP inh 2.6 and PAD4 FP conf 5.4.
Screening CCN(C(=O)/C=C/c1ccc(OC)cc1)C1CCS(=O)(=O)C1 (centres undefined) returned PAD4 FP inh -1.6, GSTO1 inh 0.3, SIAE inh 6.1 and PRMT1 FP inh 1.0.
`Cc1ccc(-n2sc3ccccc3c2=O)cc1` gave PAD4 FP inh 53.4*, GSTO1 inh -5.7, RBBP9 inh 37.2*, SIAE inh 9.7, PRMT1 FP inh 75.7* and PAD4 FP conf 30.2*.
`COc1ccc(CCn2c(C)cc(C(=O)CSc3nc(N)cc(=O)[nH]3)c2C)cc1` gave PAD4 FP inh 30.5*, GSTO1 inh -14.2, RBBP9 inh -2.7, SIAE inh -8.1, PRMT1 FP inh 0.9 and PAD4 FP conf 9.2.
CCOc1ccc2nc(NC(=O)c3ccco3)sc2c1 was read as PAD4 FP inh 16.7*, GSTO1 inh 1.8, SIAE inh -18.1, PRMT1 FP inh 2.2 and PAD4 FP conf 13.1.
`Cc1nnc(N/N=C/c2ccc(-c3ccc(Br)cc3)o2)n1N` gave PAD4 FP inh 23.7*, GSTO1 inh 13.3, RBBP9 inh -4.1, SIAE inh 2.8, PRMT1 FP inh 9.6 and PAD4 FP conf 5.3.
Screening CCc1ccc(/C=N/n2c(COc3ccccc3)n[nH]c2=S)cc1 returned PAD4 FP inh 32.1*, GSTO1 inh -0.9, SIAE inh 4.2, PRMT1 FP inh 15.7 and PAD4 FP conf 12.9.
Screening OCc1ccccc1SSc1ccccc1CO returned PAD4 FP inh 47.9*, GSTO1 inh 20.8, SIAE inh -9.1, PRMT1 FP inh 106.0* and PAD4 FP conf 41.5*.
For O=C(Nc1ccccc1)C(=O)Nc1cccnc1 the results were PAD4 FP inh 17.9*, GSTO1 inh -11.1, RBBP9 inh -1.9, SIAE inh 4.8, PRMT1 FP inh 0.0 and PAD4 FP conf 5.5.
For CCN=C1SC(C(=O)Nc2cccc(Cl)c2)CC(=O)N1CC (centres undefined) the results were PAD4 FP inh -7.6, GSTO1 inh -1.4, RBBP9 inh -2.3, SIAE inh -1.4 and PRMT1 FP inh -10.2.
Screening COc1ccc(NC(=O)NC(C(F)(F)F)C(F)(F)F)cc1 returned PAD4 FP inh 14.8*, GSTO1 inh 4.3, RBBP9 inh -0.4, SIAE inh 3.5, PRMT1 FP inh 0.3 and PAD4 FP conf 2.7.
For Nn1cnnc1N/N=C/c1ccccc1C(F)(F)F the results were PAD4 FP inh 39.1*, GSTO1 inh 1.9, SIAE inh 6.1, PRMT1 FP inh -0.1 and PAD4 FP conf 6.7.
`CS(=O)(=O)c1ccc(N)c(SSc2cc(S(C)(=O)=O)ccc2N)c1` gave PAD4 FP inh 45.4*, GSTO1 inh 18.0, SIAE inh 0.8, PRMT1 FP inh 87.0* and PAD4 FP conf 52.1*.
`Cc1ccc(-c2csc(NC(=O)CSC3=NCCS3)n2)cc1` gave PAD4 FP inh 20.1*, GSTO1 inh -14.4, RBBP9 inh -7.3, SIAE inh -13.3, PRMT1 FP inh 2.5 and PAD4 FP conf 15.9*.
Screening Cc1cc2nc3ccc(=[N+](C)C)cc-3sc2cc1N returned RBBP9 inh 7.6.
`Fc1ccc(-n2ncc3c(SCc4cccnc4)ncnc32)cc1` gave PAD4 FP inh 18.4*, GSTO1 inh -3.9, RBBP9 inh -2.5, SIAE inh 7.1, PRMT1 FP inh 3.4 and PAD4 FP conf 7.3.
Screening CCSc1ccc(-c2nn(-c3ccccc3)cc2/C=C(/C#N)C(=O)NC)cc1 returned PAD4 FP inh 15.5*, GSTO1 inh -15.7, RBBP9 inh -0.6, SIAE inh 8.0, PRMT1 FP inh -2.4 and PAD4 FP conf 23.0*.
Screening CC1CC(=O)c2cnc(N)nc2C1 (centres undefined) returned PAD4 FP inh -1.5, GSTO1 inh 5.5, RBBP9 inh 1.8, SIAE inh -2.3 and PRMT1 FP inh -3.9.
For Cc1ccc(NP(=O)(c2ccc(N(C)C)cc2NC(=O)c2cccs2)N2CCOCC2)cc1Cl (centres undefined) the results were PAD4 FP inh -3.5, GSTO1 inh -13.6, RBBP9 inh 1.5, SIAE inh -4.1 and PRMT1 FP inh -4.4.
`CC(=O)Nc1ccc(C=NNc2ccc(S(=O)(=O)Nc3ccccc3C(=O)O)cc2[N+](=O)[O-])cc1` gave PAD4 FP inh 4.8, SIAE inh -2.7 and PRMT1 FP inh 10.9.
`Cc1ccc(N(Cc2cc(=O)[nH]c3ccccc23)C(=O)C(C)C)cc1` gave PAD4 FP inh 25.8*, GSTO1 inh -16.3, RBBP9 inh -3.3, SIAE inh -1.9, PRMT1 FP inh -5.0 and PAD4 FP conf 24.5*.
O=C(NC1CCCCCC1)c1ccc(N2CCCC2=O)cc1 was read as PAD4 FP inh 2.0, GSTO1 inh -2.0, RBBP9 inh -11.0, SIAE inh 4.0 and PRMT1 FP inh -1.1.
Cc1cc(C(F)(F)F)nc(SCC(=O)Nc2c(C)n(C)n(-c3ccccc3)c2=O)n1 was read as PAD4 FP inh 1.8, GSTO1 inh 5.3, SIAE inh 5.1 and PRMT1 FP inh -5.1.
